Measurements as given in ChEMBL document CHEMBL4229456, “Salicylic Acid Derivatives Inhibit Oxalate Production in Mouse Hepatocytes with Primary Hyperoxaluria Type 1” (J Med Chem, 2018).

Assays:
[1] = target: T1, 2-Hydroxyacid oxidase 1 (Mus musculus) (UniProt Q9WU19); test: Inhibition of glycolate oxidase in C57BL/6 Agxt1-/- mouse hepatocytes using glycolate as substrate assessed as relative oxalate level at 10 uM after 24 hrs; format: cell-based
T1 sequence (whole entry): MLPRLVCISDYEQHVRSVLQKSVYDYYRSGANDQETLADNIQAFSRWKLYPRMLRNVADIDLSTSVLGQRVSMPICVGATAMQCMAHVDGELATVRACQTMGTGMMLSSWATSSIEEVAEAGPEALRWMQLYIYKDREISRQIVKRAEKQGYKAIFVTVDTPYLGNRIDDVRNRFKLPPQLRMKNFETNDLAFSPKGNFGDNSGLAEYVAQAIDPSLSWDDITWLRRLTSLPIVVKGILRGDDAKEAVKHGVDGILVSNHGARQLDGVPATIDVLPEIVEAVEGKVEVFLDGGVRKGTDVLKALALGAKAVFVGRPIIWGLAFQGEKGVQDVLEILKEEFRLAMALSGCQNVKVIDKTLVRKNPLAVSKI
Summary of the method: (§1)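 Primary Agxt1-/- mouse hepatocytes in 6-well plates, serum-free Williams E with 5 mM glycolate, treated with 10 µM compound. Excreted oxalate measured 24 h later by oxalate oxidase–HRP colorimetric kit (595 nm) and expressed relative to untreated control. Mean ± SD, n = 3, one-way ANOVA.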

[2] = target: T1, 2-Hydroxyacid oxidase 1 (Mus musculus); test: Inhibition of mouse recombinant glycolate oxidase expressed in Escherichia coli at 25 uM using glycolate as substrate after 1 min by sulfonated DCIP dye-based assay relative to control
[3] = target: T2, 2-Hydroxyacid oxidase 1 (Mus musculus, UniProt Q9WU19); test: Inhibition of mouse recombinant glycolate oxidase expressed in Escherichia coli using glycolate as substrate by sulfonated DCIP dye-based assay
T2 sequence (Q9WU19 whole entry): T1 sequence (whole entry)
Summary of the method: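 Purified recombinant mGO (10 µL at 0.1 µg/µL) with saturating glycolate (22.2 mM) in 50 mM potassium phosphate pH 7. Compound at 0.2 µM–0.2 mM; H2O2 detected by HRP-coupled sulfonated DCIP/4-aminoantipyrine dye at 515 nm. IC50 from nonlinear dose-response fitting.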

[4] = target: T1, 2-Hydroxyacid oxidase 1 (Mus musculus); test: Inhibition of glycolate oxidase in C57BL/6 Agxt1-/- mouse hepatocytes using glycolate as substrate assessed as relative oxalate level at 12.5 uM after 24 hrs; format: cell-based
Summary of the method: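 Primary hepatocytes were isolated from male C57BL/6 Agxt1-/- mouse liver by in situ collagenase perfusion. They were plated at 3.0x10^5 cells/well in supplemented Williams E with 5% FBS, then switched after 5 h to serum-free medium and treated in the presence of 5 mM glycolate. Medium was collected at 24 h, or 48 and 72 h for dose-response. Oxalate was read by oxalate oxidase/HRP (MBTH/DMAB) at 595 nm relative to control.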

[5] = target: T2, 2-Hydroxyacid oxidase 1; test: Inhibition of mouse N-terminal His-tagged glycolate oxidase expressed in BL21(DE3) Escherichia coli using glycolate as substrate by Cornish-Bowden plot analysis
Summary of the method: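 Recombinant mouse GO came from E. coli carrying a pET15b Hao1 vector and was purified by affinity chromatography. Glycolate oxidation was run in 50 mM potassium phosphate pH 7. H2O2 was coupled through HRP with sulfonated DCIP/4-aminoantipyrine and read at 515 nm. Inhibitor and substrate concentrations were varied at constant enzyme, and Ki was taken from the line intersection in Cornish-Bowden and Dixon plots.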

[6] = target: T2, 2-Hydroxyacid oxidase 1; test: Inhibition of glycolate oxidase in mouse Agxt1-/- hepatocytes using glycolate as substrate assessed as reduction in oxalate production after 48 hrs by sulfonated-DCIP dye-based assay; format: cell-based
[7] = test system: Mus musculus; test: Reduction in urine oxalate levels in Agxt1-/- mouse model at 110 mg/kg administered via oral gavage measured after 24 hrs post treatment for 11 days relative to control; format: functional; set-up: scale not given: the % may be the effect or the level left
[8] = target: T2, 2-Hydroxyacid oxidase 1; test: Inhibition of glycolate oxidase in mouse Agxt1-/- hepatocytes using glycolate as substrate assessed as reduction in oxalate production after 24 hrs by sulfonated-DCIP dye-based assay; format: cell-based
[9] = target: T2, 2-Hydroxyacid oxidase 1; test: Inhibition of glycolate oxidase in mouse Agxt1-/- hepatocytes using glycolate as substrate assessed as reduction in oxalate production after 72 hrs by sulfonated-DCIP dye-based assay; format: cell-based
[10] = target: T1, 2-Hydroxyacid oxidase 1 (Mus musculus); test: Inhibition of glycolate oxidase in C57BL/6 Agxt1-/- mouse hepatocytes using glycolate as substrate assessed as reduction in oxalate production at 10 uM after 24 hrs; format: cell-based; summary of the method: as §1

O=C(O)c1ccc(-c2ccoc2)cc1O
fold change (FC) [1]: 1.02 | inhibition [2]: 22.8%

O=Cc1ccc(-c2ccc(O)c(C(=O)O)c2)s1
fold change (FC) [1]: 0.93 | IC50 [3]: 9.4 µM | inhibition [2]: 52.1%

O=C(O)c1cc2ccccc2c(/N=N/c2c(O)cc(S(=O)(=O)O)c3ccccc23)c1O
fold change (FC) [1]: 1.11 | inhibition [2]: 75.1%

Cc1ccc(/N=N/c2cc(C(=O)O)cc3ccccc23)c(S(=O)(=O)O)c1
inhibition [2]: 1.5%

O=C(O)c1ccc(-c2cccs2)cc1O
fold change (FC) [1]: 0.74 | IC50 [3]: 32.5 µM | inhibition [2]: 35.4%

O=Cc1ccc(-c2ccc3cc(O)c(C(=O)O)cc3c2)o1
inhibition [2]: 26.2%

O=C(O)c1ccc(-c2ccco2)cc1O
fold change (FC) [1]: 0.87 | IC50 [3]: 39.3 µM | inhibition [2]: 35.8%

CC(=O)c1ccc(O)c(C(=O)O)c1
inhibition [2]: 22.1%

N[C@@H](CCC(=O)Nc1ccc(O)c(C(=O)O)c1)C(=O)O
inhibition [2]: 7.8%

COc1ccc(COc2ccc(-c3ccc(O)c(C(=O)O)c3)cc2)cc1
fold change (FC) [1]: 1.07 | IC50 [3]: 9.5 µM | inhibition [2]: 83.8%

O=Cc1ccc(-c2ccc(C(=O)O)c(CO)c2)o1
fold change (FC) [1]: 0.98 | inhibition [2]: 0%

COC(=O)c1ccc(-c2ccc(C=O)o2)cc1OC
fold change (FC) [1]: 0.9 | inhibition [2]: 17.5%

O=Cc1ccc(-c2cccc(C(=O)O)c2)o1
fold change (FC) [1]: 0.86 | inhibition [2]: 22.7%

O=C(O)c1nnsc1Sc1ccc(Cl)cc1
fold change (FC) [4]: 0.63 | IC50 [5]: 43.5 µM | Ki [5]: 20.3 µM | EC50 [6]: 33 µM | IC50 [3]: 43.5 µM | inhibition [2]: 34.8% | Activity [7]: 30 - 50% | EC50 [8]: 25.3 µM | EC50 [9]: 34 µM

Nc1ccc(O)c(C(=O)O)c1 [MESALAMINE]
fold change (FC) [1]: 0.88 | IC50 [3]: 7.8 µM | inhibition [2]: 71.9%

O=C(O)c1cc2cc(Br)ccc2cc1O
fold change (FC) [1]: 0.99 | IC50 [3]: 39.9 µM | inhibition [2]: 42.3%

O=C(O)c1cc(Oc2ccc([N+](=O)[O-])cc2)c2ccccc2c1O
fold change (FC) [1]: 0.77 | IC50 [3]: 2.9 µM | inhibition [2]: 96.3%

O=C(O)c1cc([N+](=O)[O-])c(-c2ccco2)cc1O
fold change (FC) [1]: 0.86 | inhibition [2]: 5.9%

O=C(O)c1cc(-c2cccs2)ccc1O
fold change (FC) [1]: 0.82 | IC50 [3]: 39.5 µM | inhibition [2]: 30%

Nc1ccc(C(=O)O)c(O)c1
inhibition [2]: 14.9%

O=C(O)c1cc(-c2ccccc2COc2cc(F)cc(F)c2)ccc1O
fold change (FC) [1]: 0.92 | IC50 [3]: 5.8 µM | inhibition [2]: 84.5%

O=C(O)c1cc(Sc2nnnn2-c2ccccc2)c2ccccc2c1O
fold change (FC) [1]: 0.99 | IC50 [3]: 11.1 µM | inhibition [2]: 75.3%

O=Cc1ccc(-c2ccc(C(=O)O)c(O)c2)s1
fold change (FC) [1]: 1 | inhibition [2]: 28.7%

O=C(O)c1cc(-c2ccoc2)ccc1O
fold change (FC) [1]: 0.89 | inhibition [2]: 26.6%

Cn1nccc1-c1ccc(C(=O)O)c(O)c1
fold change (FC) [1]: 0.93 | inhibition [2]: 16.2%

COc1ccc(COc2ccc(-c3ccc(C(=O)O)c(O)c3)cc2)cc1
fold change (FC) [1]: 0.9 | IC50 [3]: 13.8 µM | inhibition [2]: 65%

COc1cccc(-c2ccc(C(=O)O)c(O)c2)c1
fold change (FC) [1]: 0.83 | IC50 [3]: 19.5 µM | inhibition [2]: 50.9%

O=C(O)c1ccc(-c2ccc(C(=O)O)c(O)c2)o1
inhibition [2]: 0%

O=C(O)c1ccc(-c2ccccc2COc2cc(F)cc(F)c2)cc1O
fold change (FC) [1]: 0.72 | IC50 [3]: 8.3 µM | inhibition [2]: 77.7%

O=C(O)c1cc2ccccc2c(/N=N/c2cc(C(F)(F)F)ccc2Cl)c1O
fold change (FC) [1]: 0.91 | inhibition [2]: 47.4%

O=C(O)c1ccc(-c2ccc(OCc3ccccc3)cc2)cc1O
fold change (FC) [1]: 1.11 | IC50 [3]: 10.4 µM | inhibition [2]: 83.4%

O=C(O)c1ccc(Cl)cc1O
inhibition [2]: 20.8%

O=C(O)c1ccc(-c2ccsc2)cc1O
fold change (FC) [1]: 0.99 | IC50 [3]: 21.6 µM | inhibition [2]: 41.4%

O=Cc1ccc(-c2ccc(O)cc2)o1
fold change (FC) [1]: 0.32 | inhibition [2]: 24.2%

O=C(O)c1ccc(-c2ccc(O)cc2)cc1O
fold change (FC) [1]: 0.82 | IC50 [3]: 13.5 µM | inhibition [2]: 61.3%

O=C(O)c1ccc(-c2ccc([N+](=O)[O-])cc2)cc1O
fold change (FC) [1]: 0.91 | IC50 [3]: 19.7 µM | inhibition [2]: 41.9%

O=C(O)c1ccc(-c2ccc(CO)o2)cc1O
fold change (FC) [1]: 0.88 | IC50 [3]: 7.9 µM | inhibition [2]: 85.7%

CC(=O)c1ccc(-c2ccc(C(=O)O)c(O)c2)s1
fold change (FC) [1]: 0.89 | inhibition [2]: 28.1%

COc1cc(-c2ccc(C=O)o2)ccc1C(=O)O
fold change (FC) [1]: 0.82 | inhibition [2]: 0%

O=C(O)c1ccc(-c2ccc(O)c(C(=O)O)c2)o1
inhibition [10]: 30% | fold change (FC) [1]: 0.68 | inhibition [2]: 0%

O=C(O)c1cc(-c2ccccc2COc2cccc(C(F)(F)F)c2)ccc1O
inhibition [10]: 30% | fold change (FC) [1]: 0.68 | IC50 [3]: 3.5 µM | inhibition [2]: 96.2%

O=C(O)c1cc(-c2ccc(OCc3ccccc3)cc2)ccc1O
fold change (FC) [1]: 0.8 | IC50 [3]: 14.8 µM | inhibition [2]: 70.9%

O=C(O)c1cnc2cc(Cl)ccc2c1O
inhibition [2]: 24.8%

O=C(O)c1ccccc1O
inhibition [2]: 18.5%

O=Cc1ccc(-c2ccc(C(=O)O)c(O)c2)o1
fold change (FC) [1]: 0.88 | IC50 [3]: 34.5 µM | inhibition [2]: 82.8%

O=C(O)c1ccc(-c2ccncc2)cc1O
fold change (FC) [1]: 0.88 | inhibition [2]: 22.7%

O=C(O)c1cccc(F)c1O
inhibition [2]: 13.5%

Cc1ccc(-c2ccc(C(=O)O)c(O)c2)s1
fold change (FC) [1]: 0.95 | inhibition [2]: 28.7%

O=C(O)c1cc(-c2ccc(CO)o2)ccc1O
fold change (FC) [1]: 0.88 | IC50 [3]: 4.6 µM | inhibition [2]: 98%

O=C(O)c1ccc(-c2ccccc2COc2cccc(C(F)(F)F)c2)cc1O
inhibition [10]: 30% | fold change (FC) [1]: 0.62 | IC50 [3]: 4.4 µM | inhibition [2]: 98.6%

O=C(O)c1cc(-c2ccsc2)ccc1O
fold change (FC) [1]: 0.94 | inhibition [2]: 25.2%
